Reference: ChEMBL document CHEMBL4334504 (J Med Chem, 2019)
Converted amounts (≈) assume the structure as drawn.

Legend:
[1] = test system: Clostridioides difficile; assay: Antibacterial activity against Clostridium difficile VPI 10463 ATCC 43255 assessed as bacterial growth inhibition incubated for 48 hrs under anaerobic condition by CLSI protocol based assay; format: functional; settings: ATCC 43255 VPI 10463, 48 h
Method in brief: (§1)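 Broth microdilution following CLSI guidance. Strains pre-grown anaerobically on BHIS agar (BHI plus yeast extract, vitamin K1, hemin) at 37 °C for 48 h. ~10^5 CFU/mL in BHIS broth added to serial compound dilutions. Incubated anaerobically at 37 °C for 48 h. MIC is the lowest concentration showing visible growth inhibition.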

[2] = test system: Clostridioides difficile; assay: Antibacterial activity against Clostridium difficile 4118 ATCC BAA 1870 assessed as bacterial growth inhibition incubated for 48 hrs under anaerobic condition by CLSI protocol-based assay; format: functional; settings: 4118 ATCC BAA 1870, 48 h; method in brief: as §1
[3] = test system: Enterobacter cloacae; assay: Effect on growth of Enterobacter cloacae ATCC BAA 1143 assessed as bacterial growth inhibition measured after 16 to 18 hrs grown in tryptic soy medium by CLSI method; format: organism-based; settings: in vivo
Method in brief: (§2)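 CLSI microdilution. Colonies from TSA (16-20 h, 37 °C) suspended in PBS to 0.5 McFarland, then diluted in TSB to ~10^5 CFU/mL. Incubated with serial compound dilutions for 16-20 h at 37 °C. MIC is the lowest concentration inhibiting growth.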

[4] = test system: Escherichia coli; assay: Effect on growth of Escherichia coli ATCC 25922 assessed as bacterial growth inhibition measured after 16 to 18 hrs by CLSI method; format: organism-based; settings: in vivo; method in brief: as §2
[5] = Effect on growth of Lactobacillus crispatus JV-V01 HM 103 measured after 48 hrs in 5% CO2 by CLSI method; settings: lactobacillus crispatus jv-v01, 48 h
[6] = test system: Lacticaseibacillus paracasei; assay: Effect on growth of Lactobacillus casei ATCC 334 measured after 48 hrs in 5% CO2 by CLSI method
[7] = test system: Bifidobacterium bifidum; assay: Effect on growth of Bifidobacterium bifidum 212A ATCC 11863 measured after 48 hrs in anerobic conditions by CLSI method; format: organism-based; settings: in vivo
[8] = Effect on growth of Lactobacillus gasseri EX336960VC03 HM 400 measured after 48 hrs in 5% CO2 by CLSI method; settings: lactobacillus gasseri ex336960vc03, 48 h
[9] = test system: Vero; assay: Cytotoxicity against African green monkey Vero cells at > 256 uM measured after 2 hrs by MTS assay; format: cell-based; settings: chlorocebus sabaeus
[10] = test system: Caco-2; assay: Cytotoxicity against human Caco2 cells at > 256 uM measured after 2 hrs by MTS assay; format: cell-based; settings: caco-2, 2 h
[11] = test system: HRT-18 cell line; assay: Cytotoxicity against human HRT18 cells at > 256 uM measured after 2 hrs by MTS assay; format: cell-based; settings: hrt-18, 2 h

Molecule | MIC [1] | MIC [2] | further results
O=c1[nH]c(-c2cccc([N+](=O)[O-])c2)nc2c([N+](=O)[O-])csc12 | 50 µM (≈ 15.9 µg/mL) | 50 µM (≈ 15.9 µg/mL) | –
Cc1nc2ccoc2c(=O)[nH]1 | > 852 µM | > 852 µM | –
GENTAMICIN | – | – | MIC [3]: <= 1 uM; MIC [4]: 8 µM
Cc1nc2c([N+](=O)[O-])csc2c(=O)n1CC(=O)OC(C)(C)C | 98 µM (≈ 31.9 µg/mL) | 49 µM (≈ 15.9 µg/mL) | –
Cc1nc2c([N+](=O)[O-])scc2c(=O)[nH]1 | 38 µM (≈ 8.03 µg/mL) | 38 µM (≈ 8.03 µg/mL) | MIC [5]: > 700 µM; MIC [3]: > 700 µM; MIC [6]: > 700 µM; MIC [7]: > 700 µM; MIC [8]: > 700 µM; MIC [4]: > 700 µM
O=c1[nH]c(/C=C/c2cccs2)nc2c([N+](=O)[O-])csc12 | 13 µM (≈ 3.97 µg/mL) | 13 µM (≈ 3.97 µg/mL) | –
Cc1nc2c([N+](=O)[O-])csc2c(=O)n1-c1ccc(C(C)C)cc1 | > 389 µM | > 389 µM | –
Cc1nc2c(N)cccc2c(=O)[nH]1 | > 730 µM | > 730 µM | –
O=C(O)c1ccc(/C=C/c2nc3c([N+](=O)[O-])csc3c(=O)[nH]2)cc1 | 184 µM (≈ 63.2 µg/mL) | 46 µM (≈ 15.8 µg/mL) | –
Oc1ncnc2ccsc12 | 840 µM (≈ 128 µg/mL) | 420 µM (≈ 63.9 µg/mL) | –
O=c1[nH]c(/C=C/c2ccccc2F)nc2c([N+](=O)[O-])csc12 | 12 µM (≈ 3.81 µg/mL) | 6 µM (≈ 1.9 µg/mL) | MIC [5]: > 807 µM; Activity [9]: Non-Toxic; MIC [3]: > 807 µM; Activity [10]: Non-Toxic; MIC [6]: > 807 µM; Activity [11]: Non-Toxic; MIC [7]: > 807 µM; MIC [8]: > 807 µM; MIC [4]: > 807 µM
Cc1nc2c([N+](=O)[O-])csc2c(=O)n1CC(=O)O | > 475 µM | > 475 µM | –
O=c1[nH]c(/C=C/c2ccc(Cl)cc2)nc2c([N+](=O)[O-])csc12 | 6 µM (≈ 2 µg/mL) | 6 µM (≈ 2 µg/mL) | MIC [5]: > 767 µM; Activity [9]: Non-Toxic; MIC [3]: > 767 µM; Activity [10]: Non-Toxic; MIC [6]: > 767 µM; Activity [11]: Non-Toxic; MIC [7]: > 767 µM; MIC [8]: > 767 µM; MIC [4]: > 767 µM
O=c1[nH]c(/C=C/c2ccco2)nc2c([N+](=O)[O-])csc12 | 27 µM (≈ 7.81 µg/mL) | 27 µM (≈ 7.81 µg/mL) | –
CCc1nc2c([N+](=O)[O-])csc2c(=O)[nH]1 | 35 µM (≈ 7.88 µg/mL) | 35 µM (≈ 7.88 µg/mL) | –
Cc1nc2c([N+](=O)[O-])cccc2c(=O)[nH]1 | 156 µM (≈ 32 µg/mL) | 312 µM (≈ 64 µg/mL) | MIC [5]: > 700 µM; MIC [3]: > 700 µM; MIC [6]: > 700 µM; MIC [7]: > 700 µM; MIC [8]: > 700 µM; MIC [4]: > 700 µM
COc1ccc(-n2c(C)nc3c([N+](=O)[O-])csc3c2=O)cc1 | 101 µM (≈ 32 µg/mL) | 202 µM (≈ 64.1 µg/mL) | –
Cc1nc2c([N+](=O)[O-])csc2c(=O)n1-c1ccc(-c2ccccc2)cc1 | 176 µM (≈ 64 µg/mL) | 352 µM (≈ 128 µg/mL) | –
O=[N+]([O-])c1csc2c(Cl)nc(/C=C/c3ccc(F)cc3)nc12 | 95 µM (≈ 31.9 µg/mL) | 95 µM (≈ 31.9 µg/mL) | –
Cc1nc2c([N+](=O)[O-])csc2c(=O)n1Cc1ccc(C#N)cc1 | 50 µM (≈ 16.3 µg/mL) | 25 µM (≈ 8.16 µg/mL) | –
COc1ccc(/C=C/c2nc3c([N+](=O)[O-])csc3c(=O)[nH]2)cc1 | 12 µM (≈ 3.95 µg/mL) | 12 µM (≈ 3.95 µg/mL) | –
Cc1nc2c(F)cccc2c(=O)[nH]1 | > 718 µM | > 718 µM | –
CCOC(=O)Cn1c(C)nc2c([N+](=O)[O-])csc2c1=O | 54 µM (≈ 16.1 µg/mL) | 54 µM (≈ 16.1 µg/mL) | –
Cc1nc(Cl)c2scc([N+](=O)[O-])c2n1 | 34 µM (≈ 7.81 µg/mL) | 17 µM (≈ 3.9 µg/mL) | –
Cc1nc2cscc2c(=O)[nH]1 | 768 µM (≈ 128 µg/mL) | 192 µM (≈ 31.9 µg/mL) | –
Cc1csc2c(O)ncnc12 | > 770 µM | > 770 µM | –
Cc1nc2c([N+](=O)[O-])csc2c(=O)n1Cc1ccccc1 | 56 µM (≈ 16.9 µg/mL) | 7 µM (≈ 2.11 µg/mL) | MIC [5]: > 425 µM; Activity [9]: Non-Toxic; MIC [3]: > 850 µM; Activity [10]: Non-Toxic; MIC [6]: > 425 µM; Activity [11]: Non-Toxic; MIC [7]: > 425 µM; MIC [8]: > 425 µM; MIC [4]: > 850 µM
